According to ChEMBL document CHEMBL1681732, “Synthesis and SAR of sulfoxide substituted carboxyquinolines as NK3 receptor antagonists” (Bioorg Med Chem Lett, 2011):
≈ marks a conversion by molar mass, not a printed value.

Columns and labels:
[1] = Half life in rat; type: ADME, organism-based; details: in vivo
[2] = target: T1, Neuromedin-K receptor (Homo sapiens, UniProt P29371); assay: Antagonist activity at human NK3 receptor expressed in CHO cells assessed as inhibition of senktide-induced calcium flux by FLIPR assay; type: functional, cell-based
T1 sequence (P29371 whole entry): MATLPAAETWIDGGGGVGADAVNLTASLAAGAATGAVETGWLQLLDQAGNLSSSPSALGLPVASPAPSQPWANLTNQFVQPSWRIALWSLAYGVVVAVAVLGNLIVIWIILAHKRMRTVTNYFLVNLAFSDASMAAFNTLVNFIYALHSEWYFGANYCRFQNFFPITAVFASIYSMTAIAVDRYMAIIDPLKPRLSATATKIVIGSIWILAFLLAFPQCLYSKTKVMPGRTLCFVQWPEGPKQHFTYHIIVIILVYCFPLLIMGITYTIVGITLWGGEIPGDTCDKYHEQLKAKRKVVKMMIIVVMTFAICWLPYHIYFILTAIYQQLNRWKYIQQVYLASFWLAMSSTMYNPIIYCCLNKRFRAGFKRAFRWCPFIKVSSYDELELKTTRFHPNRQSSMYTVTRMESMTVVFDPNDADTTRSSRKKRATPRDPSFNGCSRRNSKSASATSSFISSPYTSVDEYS
Method in brief: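 FLIPR functional assay in CHO cells stably expressing human recombinant NK3 receptor. EC50 given as mean ± SEM (n ≥ 2), or as a single value where n = 1. Tested as 1:1 diastereomer mixtures unless marked as a single isomer.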

[3] = Intrinsic clearance in human liver microsomes assessed per mg of protein; type: ADME, Microsome
[4] = Selectivity ratio of EC50 for human NK3 receptor to EC50 for NK2 receptor
[5] = Ratio of drug level in brain to plasma in rat at 3 umol/kg, iv after 1 hr; type: ADME, organism-based; details: brain and plasma, read-out: BPR
Method in brief: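 Rat dosed iv at 3 µmol/kg. Total brain and plasma levels taken 1 h post dose, and their ratio reported.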

[6] = target: Voltage-gated inwardly rectifying potassium channel KCNH2 (Homo sapiens, UniProt Q12809); assay: Inhibition of human ERG
Voltage-gated inwardly rectifying potassium channel KCNH2, sequence (Q12809 whole entry): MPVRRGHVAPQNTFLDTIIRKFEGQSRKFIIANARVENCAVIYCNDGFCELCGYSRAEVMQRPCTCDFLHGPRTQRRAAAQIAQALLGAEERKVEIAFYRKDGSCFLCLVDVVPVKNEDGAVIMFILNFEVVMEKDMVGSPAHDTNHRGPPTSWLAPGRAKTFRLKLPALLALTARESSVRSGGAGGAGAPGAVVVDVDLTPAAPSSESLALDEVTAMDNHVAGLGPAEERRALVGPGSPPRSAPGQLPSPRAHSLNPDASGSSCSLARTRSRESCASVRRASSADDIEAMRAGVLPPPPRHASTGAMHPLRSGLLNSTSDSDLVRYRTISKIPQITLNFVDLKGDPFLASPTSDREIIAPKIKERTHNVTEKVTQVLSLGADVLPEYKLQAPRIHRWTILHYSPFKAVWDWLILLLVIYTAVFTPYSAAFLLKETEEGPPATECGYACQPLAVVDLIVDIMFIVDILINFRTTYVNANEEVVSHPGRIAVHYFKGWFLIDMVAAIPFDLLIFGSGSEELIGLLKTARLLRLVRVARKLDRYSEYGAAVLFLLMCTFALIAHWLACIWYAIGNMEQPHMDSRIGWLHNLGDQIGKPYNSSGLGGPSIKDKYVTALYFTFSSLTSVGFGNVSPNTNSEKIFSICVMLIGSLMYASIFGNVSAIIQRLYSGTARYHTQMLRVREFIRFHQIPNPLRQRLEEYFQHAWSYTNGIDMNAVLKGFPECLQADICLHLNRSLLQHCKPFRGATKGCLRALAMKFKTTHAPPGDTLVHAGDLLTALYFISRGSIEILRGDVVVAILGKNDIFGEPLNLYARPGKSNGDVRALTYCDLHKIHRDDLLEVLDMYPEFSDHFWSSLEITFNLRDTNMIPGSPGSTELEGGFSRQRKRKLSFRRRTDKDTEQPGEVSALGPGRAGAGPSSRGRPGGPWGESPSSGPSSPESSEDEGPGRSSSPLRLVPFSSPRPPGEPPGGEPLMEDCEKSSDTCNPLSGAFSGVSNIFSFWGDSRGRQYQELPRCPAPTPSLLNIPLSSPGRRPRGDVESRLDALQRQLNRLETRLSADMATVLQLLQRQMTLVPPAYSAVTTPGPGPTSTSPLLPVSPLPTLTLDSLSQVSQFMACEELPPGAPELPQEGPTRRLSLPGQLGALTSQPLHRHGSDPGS

[7] = test system: MDR1; assay: (§1) Apparent permeability across MDCK cells expressing human MDR1; type: ADME, cell-based, Canis lupus familiaris; details: dog, MDCK-MDR1
Method in brief: (§2)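 Permeability measured in MDCK cells expressing human MDR1. Papp is expressed in 10^-6 cm/s and reported together with the efflux ratio.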

[8] = test system: MDR1; assay: (§3) Efflux ratio of permeability in MDCK cells expressing human MDR1; type: ADME, cell-based, Canis lupus familiaris; details: dog, MDCK-MDR1; method in brief: as §2
[9] = Clearance in rat plasma; type: ADME, organism-based
[10] = Oral bioavailability in rat; type: ADME, organism-based; details: in vivo
[11] = Lipophilicity, log D of the compound; type: physicochemical; details: octanol/water
[12] = test system: Gerbillinae; assay: Reversal of senktide-induced locomotor activity in ip dosed gerbil; type: functional
[13] = Selectivity ratio of EC50 for human NK3 receptor to EC50 for NK1 receptor
[14] = Equilibrium solubility of the compound; type: physicochemical
[15] = Oral bioavailability in dog; type: ADME, organism-based, Canis lupus familiaris; details: in vivo
[16] = Plasma clearance in dog; type: ADME, organism-based, Canis lupus familiaris
[17] = Half life in dog; type: ADME, organism-based, Canis lupus familiaris; details: in vivo
[18] = test system: MDCK; assay: as §1; type: ADME, cell-based, Canis lupus familiaris; details: dog, mdck; method in brief: as §2
[19] = test system: MDCK; assay: as §3; type: ADME, cell-based, Canis lupus familiaris; details: dog, mdck; method in brief: as §2

EC50 [2] [nM]	solubility thermodynamic [14] [µM]	Structure (SMILES)	other results
3.7	270 (≈ 116 µg/mL)	CC[C@H](NC(=O)c1c([S@+](C)[O-])c(-c2ccccc2)nc2ccccc12)c1ccccc1	half-life [1]: 3 h; microsomal CLint [3]: 23 µL/min/mg; Ratio EC50 [4]: 1860; Kp at 1 h [5]: 0.4; INH [6]: > 33 µM; Papp [7]: 28 ×10⁻⁶ cm/s; efflux ratio [8]: 1.3; clearance [9]: 60 mL/min/kg; bioavailability [10]: 60%; logD [11]: 3; Activity [12]: Dose-dependent effect; ED50 [12]: 0.75 µmol/kg; Ratio EC50 [13]: > 2700
1.8	8 (≈ 3.54 µg/mL)	CC[C@H](NC(=O)c1c(C[S@@+](C)[O-])c(-c2ccccc2)nc2ccccc12)c1ccccc1	microsomal CLint [3]: 5.2 µL/min/mg; INH [6]: > 33 µM; Papp [7]: 10 ×10⁻⁶ cm/s; efflux ratio [8]: 2.6; logD [11]: 3.5; ED50 [12]: 22 µmol/kg
5.3	53 (≈ 23.5 µg/mL)	CC[C@H](NC(=O)c1c(C[S@+](C)[O-])c(-c2ccccc2)nc2ccccc12)c1ccccc1	bioavailability [15]: 89%; microsomal CLint [3]: 8.4 µL/min/mg; Ratio EC50 [4]: 170; INH [6]: > 33 µM; Papp [7]: 9.9 ×10⁻⁶ cm/s; efflux ratio [8]: 3.7; clearance [16]: 2.3 mL/min/kg; logD [11]: 3.5; ED50 [12]: 2 µmol/kg; Ratio EC50 [13]: > 660; half-life [17]: 6.7 h
36	< 1	CC[C@H](NC(=O)c1c(SC)c(-c2ccccc2)nc2ccccc12)c1ccccc1 (mixture of isomers)	
4.9		CC[C@H](NC(=O)c1c([S+](C)[O-])c(-c2ccccc2)nc2ccccc12)c1ccccc1 (mixture of isomers)	Papp [7]: 9.4 ×10⁻⁶ cm/s; efflux ratio [8]: 2.7; solubility [14]: 230 µM
14	36	CC[C@H](NC(=O)c1c(S(C)(=O)=O)c(-c2ccccc2)nc2ccccc12)c1ccccc1 (mixture of isomers)	Papp [7]: 11 ×10⁻⁶ cm/s; efflux ratio [8]: 2.6
35	2	CC[C@H](NC(=O)c1c(CSC)c(-c2ccccc2)nc2ccccc12)c1ccccc1 (mixture of isomers)	Papp [7]: 5.9 ×10⁻⁶ cm/s; efflux ratio [8]: 1.1
2.5	4	CC[C@H](NC(=O)c1c(CS(C)(=O)=O)c(-c2ccccc2)nc2ccccc12)c1ccccc1 (mixture of isomers)	Papp [7]: 11 ×10⁻⁶ cm/s; efflux ratio [8]: 3.1
3.3	360	CC[C@H](NC(=O)c1c(CC[S+](C)[O-])c(-c2ccccc2)nc2ccccc12)c1ccccc1 (mixture of isomers)	Papp [7]: 1 ×10⁻⁶ cm/s; efflux ratio [8]: 21
81	53	CC[C@H](NC(=O)c1c([S+](C)[O-])c(-c2ccccc2F)nc2ccccc12)c1ccccc1 (mixture of isomers)	
18	100	CC[C@H](NC(=O)c1c([S+](C)[O-])c(-c2cccc(F)c2)nc2ccccc12)c1ccccc1 (mixture of isomers)	
48	88	CC[C@H](NC(=O)c1c([S+](C)[O-])c(-c2ccc(F)cc2)nc2ccccc12)c1ccccc1 (mixture of isomers)	
1.7	47	CC[C@H](NC(=O)c1c([S+](C)[O-])c(-c2cccs2)nc2ccccc12)c1ccccc1 (mixture of isomers)	microsomal CLint [3]: 220 µL/min/mg
1.8		CC[C@H](NC(=O)c1c([S+](C)[O-])c(-c2ccsc2)nc2ccccc12)c1ccccc1 (mixture of isomers)	microsomal CLint [3]: 190 µL/min/mg
1120	360	CC[C@H](NC(=O)c1c([S+](C)[O-])c(-c2ccccn2)nc2ccccc12)c1ccccc1 (mixture of isomers)	
110	41	CC[C@H](NC(=O)c1c([S+](C)[O-])c(-c2cscn2)nc2ccccc12)c1ccccc1 (mixture of isomers)	
220	390	CC[C@H](NC(=O)c1c([S+](C)[O-])c(-c2cncs2)nc2ccccc12)c1ccccc1 (mixture of isomers)	
2500	420	CC[C@H](NC(=O)c1c([S+](C)[O-])c(-c2cc[nH]n2)nc2ccccc12)c1ccccc1 (mixture of isomers)	
6.9	170	CC[C@H](NC(=O)c1c([S+]([O-])CC)c(-c2ccccc2)nc2ccccc12)c1ccccc1 (mixture of isomers)	
16	83	CC[C@H](NC(=O)c1c([S+]([O-])C(C)C)c(-c2ccccc2)nc2ccccc12)c1ccccc1 (mixture of isomers)	

EC50 [2] [nM]	solubility thermodynamic [14] [µM]	Structure (SMILES)	other results
12	52	CC[C@H](NC(=O)c1c([S+]([O-])CC(=O)N(C)C)c(-c2ccccc2)nc2ccccc12)c1ccccc1 (mixture of isomers)	
8.2	160	CC[C@H](NC(=O)c1c([S+](C)[O-])c(-c2ccccc2)nc2c(F)cccc12)c1ccccc1 (mixture of isomers)	
1900	16	CC[C@H](NC(=O)c1c([S+](C)[O-])c(-c2ccccc2)nc2c(C)cccc12)c1ccccc1 (mixture of isomers)	
13	58	CC[C@H](NC(=O)c1c([S+](C)[O-])c(-c2ccccc2)nc2cc(F)ccc12)c1ccccc1 (mixture of isomers)	
7.7	34	CC[C@H](NC(=O)c1c([S+](C)[O-])c(-c2ccccc2)nc2cc(Cl)ccc12)c1ccccc1 (mixture of isomers)	
38	69	CCOc1ccc2c(C(=O)N[C@@H](CC)c3ccccc3)c([S+](C)[O-])c(-c3ccccc3)nc2c1 (mixture of isomers)	
212	44	CC[C@H](NC(=O)c1c([S+](C)[O-])c(-c2ccccc2)nc2cc(N(C)C)ccc12)c1ccccc1 (mixture of isomers)	
5.1	15	CC[C@H](NC(=O)c1c([S+](C)[O-])c(-c2ccccc2)nc2cc(Br)ccc12)c1ccccc1 (mixture of isomers)	
3.6	160	CC[C@H](NC(=O)c1c([S+](C)[O-])c(-c2ccccc2)nc2cc(C)ccc12)c1ccccc1 (mixture of isomers)	
88	460	CC[C@H](NC(=O)c1c([S+](C)[O-])c(-c2ccccc2)nc2cc(CN(C)C)ccc12)c1ccccc1 (mixture of isomers)	
15	180	C[S+]([O-])c1c(-c2ccccc2)nc2ccccc2c1C(=O)N[C@H](c1ccccc1)C1CC1 (mixture of isomers)	
> 10000		C[S+]([O-])c1c(-c2ccccc2)nc2ccccc2c1C(=O)N[C@H](c1ccncc1)C1CC1 (mixture of isomers)	solubility [14]: 99 µM
74	350	CC[C@H](NC(=O)c1c([S+](C)[O-])c(-c2ccccc2)nc2ccccc12)c1cccnc1 (mixture of isomers)	
77	420	CC[C@H](NC(=O)c1c([S+](C)[O-])c(-c2ccccc2)nc2ccccc12)c1ccccn1 (mixture of isomers; 35a)	
> 5200		CC[C@H](NC(=O)c1c([S+](C)[O-])c(-c2ccccc2)nc2ccccc12)c1ccccn1 (mixture of isomers; 35b)	solubility [14]: 460 µM
16	1.3 (≈ 0.555 µg/mL)	C[S+]([O-])c1c(-c2ccccc2)nc2ccccc2c1C(=O)NC1(c2ccccc2)CC1 (racemic)	
38	4.5 (≈ 1.98 µg/mL)	C[S+]([O-])c1c(-c2ccccc2)nc2ccccc2c1C(=O)NC1(c2ccccc2)CCC1 (racemic)	
690	470 (≈ 202 µg/mL)	CC[C@H](NC(=O)c1c([S+](C)[O-])c(-c2cccnc2)nc2ccccc12)c1ccccc1 (single isomer, unassigned)	
240		CC[C@H](NC(=O)c1c([S+](C)[O-])c(-c2ccccc2)nc2ccccc12)c1ccccc1 (stereo in doubt; 2b)	Papp [18]: 17 ×10⁻⁶ cm/s; Ratio [19]: 2; solubility [14]: 44 µM (≈ 18.9 µg/mL)
> 9300		C[S+]([O-])c1c(-c2ccccc2)nc2ccccc2c1C(=O)N[C@H](c1ccncc1)C1CC1 (stereo in doubt; 33b)	solubility [14]: 370 µM (≈ 163 µg/mL)
